Biological target: T1, Vitamin D3 receptor (Homo sapiens) (UniProt P11473)
T1 sequence (whole entry): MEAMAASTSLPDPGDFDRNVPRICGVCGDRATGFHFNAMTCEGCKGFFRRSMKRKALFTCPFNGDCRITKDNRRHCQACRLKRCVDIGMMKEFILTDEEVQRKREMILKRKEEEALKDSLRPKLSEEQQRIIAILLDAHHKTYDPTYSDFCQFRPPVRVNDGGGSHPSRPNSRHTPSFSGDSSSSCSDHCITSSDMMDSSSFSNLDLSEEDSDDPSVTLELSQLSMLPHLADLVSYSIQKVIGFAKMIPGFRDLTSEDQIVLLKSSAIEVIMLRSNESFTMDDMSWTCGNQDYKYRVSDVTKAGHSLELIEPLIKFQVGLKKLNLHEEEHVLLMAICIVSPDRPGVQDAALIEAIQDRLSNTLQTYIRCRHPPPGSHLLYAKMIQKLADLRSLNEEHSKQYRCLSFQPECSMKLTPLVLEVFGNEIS
Test: Antagonist activity at VDR LBD (unknown origin) using Alexa Fluor 647-labeled SRC2-3 as substrate incubated for 2 hrs in presence of calcitriol by fluorescence polarization assay
Summary of the method: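 VDR-LBD (0.1 μM) with Alexa Fluor 647-labelled SRC2-3 (17.5 nM) and 10 nM 1,25(OH)2D3 in 25 mM PIPES, 50 mM NaCl, 0.01% NP-40, pH 6.75. Compounds were serially diluted 1:2 from 10 mM DMSO stocks and incubated 2 h. Polarization was read at 635/685 nm. Three independent experiments in quadruplicate; IC50 by variable-slope nonlinear regression.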

With `CC(C)CCC[C@@H](C)[C@H]1CC[C@@H]2[C@]1(C)CCC1[C@]23C=C[C@]2(C[C@@H](O)CC[C@]12C)n1c(=O)n(C)c(=O)n13` (stereo partly specified) the Activity was over 100 µM.
